Only some compounds are listed: those with a hit (about 1.3% of all), similar ones and a draw of the others.
CAL PDZ FP-1 = blocks peptide binding to the human CAL PDZ domain; Q9HD26; purified CAL PDZ, TMR-peptide fluorescence polarization, 1 h; inhibition, % at 24.9 µM; hit rate 0.92% among 300,000; AID 602252;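 active = mean inhibition of at least 30% with at least half of replicates also reaching 30%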;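 note: 0% = DMSO neutral control and 100% = excess unlabeled competitor peptide PRC23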
cardiac RTF act = increases calcium sensitivity of human cardiac regulated thin filaments; IANBD-labeled TnC RTF fluorescence at EC20 calcium; 0% EC20 calcium, 100% full calcium; activation, % at 7.2 µM; hit rate 0.24% among 340,000;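 active = activation above the mean over all tested compounds plus 3 SD, cut at about 30% in these data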;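 note: rise in fluorescence read as greater calcium sensitivity of cardiac thin filaments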
Keap1-Nrf2 PPI = Keap1-Nrf2 (human) interaction inhibition; Q14145; Keap1 Kelch-Nrf2 peptide fluorescence polarization, 1536-well; inhibition, % at 9.4 µM; hit rate 0.15% among 340,000; AID 504523; in the data active = inhibition above about 12%;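 note: human Keap1 Kelch domain with fluorescein labeled Nrf2 9mer peptide probe; 0% = neutral control wells and 100% = peptide positive control; higher means more block of Keap1 binding to Nrf2 peptide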
Target sequence (Q14145 whole entry, looked up, the tested form may be a part): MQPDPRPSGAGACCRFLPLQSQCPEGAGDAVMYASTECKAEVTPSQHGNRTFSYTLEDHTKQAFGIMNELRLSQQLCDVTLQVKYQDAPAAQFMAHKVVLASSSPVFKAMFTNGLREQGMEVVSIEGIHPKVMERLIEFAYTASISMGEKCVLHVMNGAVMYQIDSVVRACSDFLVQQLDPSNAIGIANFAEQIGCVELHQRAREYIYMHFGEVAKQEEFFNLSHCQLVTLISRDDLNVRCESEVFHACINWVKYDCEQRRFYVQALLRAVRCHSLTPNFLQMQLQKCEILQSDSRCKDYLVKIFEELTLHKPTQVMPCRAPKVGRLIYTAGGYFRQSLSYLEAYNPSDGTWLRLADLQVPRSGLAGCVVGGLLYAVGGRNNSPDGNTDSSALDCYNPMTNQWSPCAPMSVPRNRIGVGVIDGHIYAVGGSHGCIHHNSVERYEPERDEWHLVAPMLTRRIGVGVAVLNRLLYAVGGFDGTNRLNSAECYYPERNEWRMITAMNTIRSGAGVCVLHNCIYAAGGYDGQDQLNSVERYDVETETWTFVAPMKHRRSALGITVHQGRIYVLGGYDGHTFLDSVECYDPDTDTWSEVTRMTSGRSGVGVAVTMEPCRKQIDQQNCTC
RTF Ca sens inh = cardiac RTF calcium desensitization. hit rate 0.12% among 340,000. IANBD-labeled cardiac RTF, Ca2+ fluorescence. AID 493244. inhibition, % at 7.15 µM;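 active = inhibition above the mean inhibition of all tested compounds plus 3 SD, cut at about 17% in these data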;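 note: assay run at fixed EC70 calcium of 1.6 mM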
C-LANA FP = inhibitors of KSHV LANA C-terminal domain DNA binding. inhibition, % at 9 µM. MBP-C-LANA/FAM-LBS DNA binding, fluorescence polarization. hit rate 0.078% among 340,000;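 active = highest replicate inhibition at or above 60% at 9 µM, even if other replicates fall short; inactive = all replicates below 60% inhibition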;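 note: 0% = neutral control wells and 100% = 4 µM acridine orange control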
CAL PDZ FP-2 = inhibitors of human CAL PDZ peptide binding | purified CAL PDZ, TMR-peptide fluorescence polarization, 1 h | AID 504414 | hit rate 0.02% among 330,000 | inhibition, % at 20 µM;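 active = highest replicate inhibition of at least 40%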;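 note: plate controls were DMSO neutral control wells for no effect and unlabeled competitor peptide control wells for full effect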
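System: tagged CAL PDZ domain. Schedule: 1 h room-temperature incubation prior to read. Signal: fluorescence polarization (mP). Measure: percent inhibition from loss of millipolarization.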
* hit, by the source's call; x = no result shown.

SMILES | CAL PDZ FP-1 | cardiac RTF act | Keap1-Nrf2 PPI | RTF Ca sens inh | C-LANA FP | CAL PDZ FP-2
CC1=C(C#N)C(=O)OC(C)(C)C1 | -1.1 | 17.2 | 19.2* | -18.8 | 33.8 | -0.8
CCOC(=O)N1CCN(C(=O)c2sc3nc(-c4ccc(F)cc4)cn3c2C)CC1 | -1.0 | 2.0 | -2.5 | -5.0 | -0.2 | -0.6
Cc1c(N(C)S(=O)(=O)c2ccc(Cl)c(C(=O)NCC(C)(C)N3CCOCC3)c2)c(=O)n(-c2ccccc2)n1C | 35.1* | -3.4 | -6.7 | -0.2 | 1.3 | -0.9
Cc1cccc(N(CC(=O)NCc2ccc3c(c2)OCO3)C(=O)CCC(=O)Nc2ccccn2)c1 | x | -2.8 | -1.6 | 0.7 | 1.4 | -0.7
COc1ccc(C(=O)COC(=O)c2cccnc2SC)cc1 | -3.0 | -0.3 | -3.0 | -3.7 | 0.3 | -2.7
Oc1ccc(/C=N/N=C/c2ccc(O)c(O)c2)cc1O | -3.8 | 2.8 | -7.4 | -1.4 | 76.8* | 0.8
Cc1nn(C)c(C)c1S(=O)(=O)N(CC(=O)NCCCN1CCC(C)CC1)c1ccc(C(C)C)cc1 | 1.1 | -2.5 | -4.0 | -8.5 | -1.2 | -2.3
O=C(Nc1ccc2c(c1)OCCO2)c1cc(F)c(F)cc1Cl | -3.2 | -3.1 | 0.4 | -8.9 | 1.6 | 3.4
CCCn1c2ccccc2c2cnn(CC(=O)NCCCN3CCN(c4ccccc4)CC3)c(=O)c21 | -4.4 | -4.7 | -2.2 | -4.5 | -1.2 | -4.8
COC(=O)c1ccccc1SCC(=O)Nc1ccc(N2CCOCC2)cc1 | 64.1* | -1.0 | -0.7 | -1.7 | -1.4 | -2.0
NC(=O)c1c(NC(=O)c2c(F)cccc2F)sc2c1CCN(Cc1ccccc1)C2 | -0.5 | -0.3 | -20.0 | -7.0 | 9.2 | -1.0
COc1cccc(F)c1C(=O)NC(=O)Nc1ccc2nc(C)oc2c1 | x | 44.6* | 2.8 | -75.3 | 22.4 | -0.6
COc1cccc(CN(C)C(=O)CCNC(=O)c2ccco2)c1 | 1.8 | 0.8 | 0.7 | 1.0 | -0.6 | 0.4
CC1(C)CC(=O)C(C=Nc2ccc(O)c(N=CC3=C(O)CC(C)(C)CC3=O)c2)=C(O)C1 | -2.4 | 6.3 | -1.8 | -12.8 | -0.6 | -1.2
COc1ccc(S(=O)(=O)N2CCOCC2)cc1NC(=O)Cc1c(Cl)cccc1Cl | 4.2 | 8.0 | -0.9 | 1.4 | 0.0 | 0.5
O=C(Nc1ccccc1F)c1coc(=O)c(Br)c1 | 1.4 | -2.1 | 3.9 | -2.4 | 87.3* | -0.3
COc1ccc(C(=O)Nc2cccc3nc(C)ccc23)c(OC)c1 | 4.5 | 0.7 | -5.2 | -11.7 | 0.4 | -3.1
Cc1ccc(NC2CCCN(C(=O)CCN3CCCCO3)C2)cc1C (centres undefined) | 61.8* | 2.6 | -3.0 | -2.0 | -1.4 | 0.9
CC(=O)Nc1ccc(NC(=O)C(C)OC(=O)c2cc(S(=O)(=O)N(C)C)ccc2N2CCCC2)cc1 (centres undefined) | -3.8 | -1.0 | -0.8 | -14.0 | -12.6 | 0.5
NC(=O)C1CCCN(C(=O)CCCNC(=O)c2ccc(Cl)cc2)C1 (centres undefined) | 73.3* | -4.7 | -1.6 | 7.1 | -1.8 | -0.7
Cc1ccc(NS(=O)(=O)c2ccc(Cl)c(N=Nc3c(O)[nH]c(=O)[nH]c3=O)c2)cc1Cl | 30.6* | -2.0 | -1.4 | -4.1 | -3.3 | -0.1
Cc1ccc(NC2CCCN(C(=O)c3ccc4nccnc4c3)C2)cc1C (centres undefined) | -7.3 | 1.8 | -3.2 | -2.4 | 1.7 | -2.8
CCOc1ccc(Cl)cc1CNCCCSc1ncccn1 | 69.8* | -5.8 | -1.2 | -3.0 | -1.9 | 3.7
COc1cc(/C=C(\C#N)c2nc3ccccc3[nH]2)cc(OC)c1O | -3.8 | 32.3* | -52.3 | -46.5 | -40.3 | 2.2
O=C1C(=O)N(C2CCS(=O)(=O)C2)C(c2cccc(O)c2)/C1=C(/O)c1ccc(Cl)cc1 (centres undefined) | -2.2 | -4.5 | 4.5 | -7.2 | 0.2 | -0.4
Cc1ccc(C(=O)N(CC(C)C)c2c(N)n(Cc3ccccc3)c(=O)[nH]c2=O)o1 | -2.4 | 5.3 | -4.9 | -3.5 | -0.2 | -2.8
COC(=O)c1cc2ccc(OC)cc2c2cc(OC)c(OC)cc12 | 0.3 | -2.0 | -8.9 | 1.9 | -0.6 | -0.7
COc1nc(N)nc(NC(=O)c2cccs2)c1N=O | -6.5 | 8.4 | -8.8 | -15.8 | 0.3 | 0.7

Compound activity: PubChem, several laboratories
